Reference: paper PMC6982535 (Science (New York, N.Y.), 2019)

How the values were obtained:
hERG = hERG (Homo sapiens, UniProt Q12809); assay: hERG channel currents in inside-out patches; type: cell-based; details: inside-out patches; result in words
TRAAK = biological target: T1, TRAAK (Homo sapiens, UniProt Q9NYG8); assay: Extended screening of K2P channels with BL-1249: TRAAK; type: cell-based; details: result in words
T1 sequence (Q9NYG8 1-393): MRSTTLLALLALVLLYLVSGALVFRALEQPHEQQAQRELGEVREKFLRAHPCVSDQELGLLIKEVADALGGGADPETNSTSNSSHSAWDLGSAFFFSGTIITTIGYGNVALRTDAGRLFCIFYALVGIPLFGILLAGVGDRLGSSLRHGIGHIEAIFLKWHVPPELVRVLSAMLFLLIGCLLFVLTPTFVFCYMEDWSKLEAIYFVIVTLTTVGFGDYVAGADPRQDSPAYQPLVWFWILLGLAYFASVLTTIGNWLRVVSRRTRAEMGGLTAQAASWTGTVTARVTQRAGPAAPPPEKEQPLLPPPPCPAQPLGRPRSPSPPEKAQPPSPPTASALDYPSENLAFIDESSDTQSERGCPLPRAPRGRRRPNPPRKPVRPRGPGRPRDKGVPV

TREK-1 = biological target: T2, TREK-1 (Homo sapiens, UniProt O95069); assay: TREK-1 channel currents in inside-out patches; type: cell-based; details: inside-out patches; result in words
T2 sequence (O95069 1-426): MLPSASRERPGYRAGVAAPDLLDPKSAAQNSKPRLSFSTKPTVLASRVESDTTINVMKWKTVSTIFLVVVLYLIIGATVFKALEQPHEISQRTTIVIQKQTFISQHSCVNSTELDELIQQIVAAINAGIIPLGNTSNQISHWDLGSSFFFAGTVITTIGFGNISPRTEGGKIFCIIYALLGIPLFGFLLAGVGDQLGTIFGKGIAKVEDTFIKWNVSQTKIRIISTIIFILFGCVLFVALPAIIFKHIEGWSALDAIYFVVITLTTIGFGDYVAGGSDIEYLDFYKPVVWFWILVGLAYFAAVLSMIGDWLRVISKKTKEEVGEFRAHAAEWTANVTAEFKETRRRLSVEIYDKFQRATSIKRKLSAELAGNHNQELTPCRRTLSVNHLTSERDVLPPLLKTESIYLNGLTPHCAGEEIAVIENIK
In short: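 TREK-1 currents were recorded in inside-out patches from Xenopus oocytes and evoked by voltage ramps. Currents were read at +40 mV. Concentration-response curves were obtained with and without 5 μM THexA (tetrahexylammonium). THexA inhibition of basal current was quantified separately. n ≥ 8.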

Kv1.5 = Kv1.5 (Homo sapiens, UniProt P22460); assay: BL-1249 on helix bundle-crossing gated channel Kv1.5; type: cell-based; details: result in words
Kv1.5, sequence (P22460 whole entry): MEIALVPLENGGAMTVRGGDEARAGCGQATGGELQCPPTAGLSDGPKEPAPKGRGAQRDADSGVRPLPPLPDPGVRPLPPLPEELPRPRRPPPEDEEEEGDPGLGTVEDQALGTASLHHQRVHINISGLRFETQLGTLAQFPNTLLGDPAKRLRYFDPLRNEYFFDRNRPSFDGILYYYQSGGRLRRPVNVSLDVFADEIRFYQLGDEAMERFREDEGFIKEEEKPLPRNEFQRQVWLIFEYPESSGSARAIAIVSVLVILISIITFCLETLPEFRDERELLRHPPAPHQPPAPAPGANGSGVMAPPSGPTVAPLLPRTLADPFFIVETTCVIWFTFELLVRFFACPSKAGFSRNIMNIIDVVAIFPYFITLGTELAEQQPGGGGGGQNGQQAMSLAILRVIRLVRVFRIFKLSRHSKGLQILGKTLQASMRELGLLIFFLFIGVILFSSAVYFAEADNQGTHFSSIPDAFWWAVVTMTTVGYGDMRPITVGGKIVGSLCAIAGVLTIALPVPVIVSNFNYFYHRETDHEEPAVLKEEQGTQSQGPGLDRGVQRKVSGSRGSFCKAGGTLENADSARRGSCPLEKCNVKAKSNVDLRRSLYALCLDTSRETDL

THIK-2 = biological target: T3, THIK-2 (Homo sapiens, UniProt Q9HB15); assay: Extended screening of K2P channels with BL-1249: THIK-2; type: cell-based; details: result in words
T3 sequence (Q9HB15 1-430): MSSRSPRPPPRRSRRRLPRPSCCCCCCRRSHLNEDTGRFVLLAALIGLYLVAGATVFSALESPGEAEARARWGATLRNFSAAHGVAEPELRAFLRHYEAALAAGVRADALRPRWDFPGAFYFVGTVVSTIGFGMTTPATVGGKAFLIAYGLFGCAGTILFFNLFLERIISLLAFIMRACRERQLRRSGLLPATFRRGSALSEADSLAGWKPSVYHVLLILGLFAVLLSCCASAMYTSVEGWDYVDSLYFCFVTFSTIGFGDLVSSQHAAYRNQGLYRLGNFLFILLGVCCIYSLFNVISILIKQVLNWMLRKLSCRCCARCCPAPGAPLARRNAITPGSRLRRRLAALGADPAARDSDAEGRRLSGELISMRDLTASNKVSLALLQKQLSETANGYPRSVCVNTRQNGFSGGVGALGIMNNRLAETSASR

TALK-1 = biological target: T4, TALK-1 (Homo sapiens, UniProt Q96T55); assay: Extended screening of K2P channels with BL-1249: TALK-1; type: cell-based; details: result in words
T4 sequence (Q96T55 1-309): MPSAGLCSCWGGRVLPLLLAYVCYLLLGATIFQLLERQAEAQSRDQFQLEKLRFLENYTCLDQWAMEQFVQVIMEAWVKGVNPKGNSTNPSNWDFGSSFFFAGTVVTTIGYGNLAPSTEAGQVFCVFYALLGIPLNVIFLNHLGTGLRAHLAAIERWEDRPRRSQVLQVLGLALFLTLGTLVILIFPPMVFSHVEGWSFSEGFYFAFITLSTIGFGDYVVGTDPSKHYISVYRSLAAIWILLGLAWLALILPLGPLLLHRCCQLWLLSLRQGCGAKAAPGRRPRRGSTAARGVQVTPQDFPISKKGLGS

[1] = acidic tetrazole ring; no reference given; cited from earlier work
TREK-2 = biological target: T5, TREK-2 (Homo sapiens, UniProt P57789); assay: TREK-2 channel currents, BL-1249 dose-response ± TEA or THexA; type: cell-based; details: extended screening; result in words
T5 sequence (P57789 1-538): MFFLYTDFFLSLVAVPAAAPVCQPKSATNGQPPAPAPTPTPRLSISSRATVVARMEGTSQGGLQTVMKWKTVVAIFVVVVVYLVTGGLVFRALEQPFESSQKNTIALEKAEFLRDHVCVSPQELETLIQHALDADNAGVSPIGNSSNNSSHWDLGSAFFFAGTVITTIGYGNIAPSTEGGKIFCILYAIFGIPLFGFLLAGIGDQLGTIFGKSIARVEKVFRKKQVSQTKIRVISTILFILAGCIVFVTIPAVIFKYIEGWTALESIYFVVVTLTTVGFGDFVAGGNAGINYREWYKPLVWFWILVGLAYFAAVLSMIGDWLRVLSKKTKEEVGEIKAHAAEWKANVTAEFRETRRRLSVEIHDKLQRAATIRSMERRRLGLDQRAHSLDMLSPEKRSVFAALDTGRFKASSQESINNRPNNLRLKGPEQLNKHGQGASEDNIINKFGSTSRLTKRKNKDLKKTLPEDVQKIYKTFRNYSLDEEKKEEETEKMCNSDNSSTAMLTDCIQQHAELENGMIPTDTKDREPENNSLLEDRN
In short: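 TREK-2 concentration-response curves for test compound were run with and without intracellular blocker: 100 mM TEA (n ≥ 12) or 5 μM THexA (n ≥ 13). Inhibition of basal current by each blocker was also quantified.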

CNG channels = assay: BL-1249 on CNG channels; type: cell-based; details: result in words

hERG, sequence (Q12809 whole entry): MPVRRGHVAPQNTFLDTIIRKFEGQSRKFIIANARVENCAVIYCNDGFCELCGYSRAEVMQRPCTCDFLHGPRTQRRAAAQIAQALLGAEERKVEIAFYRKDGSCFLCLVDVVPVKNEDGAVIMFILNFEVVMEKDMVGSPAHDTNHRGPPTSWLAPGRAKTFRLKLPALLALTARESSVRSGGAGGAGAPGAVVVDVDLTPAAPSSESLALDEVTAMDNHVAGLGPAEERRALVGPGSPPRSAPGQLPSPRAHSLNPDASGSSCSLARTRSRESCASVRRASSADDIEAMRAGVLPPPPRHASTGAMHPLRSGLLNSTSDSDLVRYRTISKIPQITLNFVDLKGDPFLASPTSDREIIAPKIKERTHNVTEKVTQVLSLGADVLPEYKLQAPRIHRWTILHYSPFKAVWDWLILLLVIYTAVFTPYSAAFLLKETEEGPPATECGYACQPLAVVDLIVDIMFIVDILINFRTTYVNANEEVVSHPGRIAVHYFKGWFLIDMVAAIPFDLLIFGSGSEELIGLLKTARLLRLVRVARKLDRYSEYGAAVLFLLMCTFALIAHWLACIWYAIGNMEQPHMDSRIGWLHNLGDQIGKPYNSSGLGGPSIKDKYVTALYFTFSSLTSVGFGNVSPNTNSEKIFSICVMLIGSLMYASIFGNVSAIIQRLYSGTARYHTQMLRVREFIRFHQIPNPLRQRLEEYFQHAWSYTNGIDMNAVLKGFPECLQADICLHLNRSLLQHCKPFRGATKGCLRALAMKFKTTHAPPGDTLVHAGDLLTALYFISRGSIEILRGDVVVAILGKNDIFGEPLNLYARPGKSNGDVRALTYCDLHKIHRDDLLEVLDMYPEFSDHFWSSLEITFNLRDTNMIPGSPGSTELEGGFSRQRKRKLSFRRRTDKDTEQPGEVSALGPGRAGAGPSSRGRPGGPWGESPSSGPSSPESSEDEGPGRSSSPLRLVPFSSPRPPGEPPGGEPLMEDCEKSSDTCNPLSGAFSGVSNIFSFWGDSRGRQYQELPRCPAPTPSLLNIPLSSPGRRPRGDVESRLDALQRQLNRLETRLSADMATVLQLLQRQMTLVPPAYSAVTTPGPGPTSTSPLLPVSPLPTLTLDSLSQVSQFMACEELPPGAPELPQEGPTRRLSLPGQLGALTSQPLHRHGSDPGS

## c1ccc(-c2nn[nH]n2)c(Nc2cccc3c2CCCC3)c1 [BL-1249]
hERG
  opening / activation of hERG channels: equal efficiency in opening
TRAAK
  activation of TRAAK: potent activation
TREK-1
  opening / activation of TREK-1 channels: equal efficiency in opening
Kv1.5
  activation of Kv1.5: not activated
THIK-2
  activation of THIK-2: potent activation
TALK-1
  activation of TALK-1: potent activation
[1]
  pKa: around 5
TREK-2
  activation of TREK-2: potent activation
CNG channels
  activation of CNG channels: not activated
